Source: PubChem BioAssay
EBNA-1 inh: EBNA-1 DNA-binding inhibitors, primary screen, biochemical, fluorescence polarization. 300,000 compounds, 0.34% hits. inhibition, % at 14.8 µM. AID 1950, 2009; in the data active means inhibition above about 28%
NS3 helicase inh: inhibitors of HCV NS3 helicase, primary screen, biochemical, Cy5 molecular beacon fluorescence; AID 1800, 2009; Hepatitis C virus NS3 helicase; NS3 helicase DNA unwinding; 290,000 compounds, 0.56% hits; inhibition, % at 10.9 µM;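 active means inhibition above the mean of all tested compounds plus 3 SD, set per campaign, cut at about 35% in these data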;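 further: 0% = DMSO wells and 100% = thioflavine S control wells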
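Compound dosing – single dose, 10.9 µM nominal final, DMSO 0.8% final · System – NS3 helicase fragment of HCV · Buffer or medium – MOPS pH 6.5, MgCl2, DTT, Tween20, BSA · Signal – Cy5 beacon fluorescence read at start and 1 h · Also added – annealed dual-labelled DNA beacon duplex, ATP-started · Schedule – 1 h at 25 °C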
eIF4H inh: human eIF4H binding inhibitors, primary screen, translation initiation inhibitor project, biochemical, uHTS, fluorescence polarization; inhibition, % at 35 µM; Eukaryotic translation initiation factor 4H (Homo sapiens), Q15056; 290,000 compounds, 0.94% hits; eIF4H fluorescence polarization binding assay;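 further: calls also rest on retests at 20 µM and on dose response follow-up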
PABP polyA inh: PABP poly(A) RNA binding inhibitors, primary screen, biochemical, fluorescence polarization, uHTS; inhibition, % at 35 µM; 290,000 compounds, 1% hits; Polyadenylate-binding protein 1 (Homo sapiens), P11940; AID 2014, 2009;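 further: calls also rest on retests at 20 µM and on dose response follow-up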
MLLE-PAM2 inh: inhibitors of PABP1 MLLE–PAM2 peptide binding, primary screen, biochemical, fluorescence polarization, FITC-PAM2, GST-MLLE; Polyadenylate-binding protein 1 (Homo sapiens), P11940; inhibition, % at 20 µM; 360,000 compounds, 0.36% hits; in the data active means inhibition above about 35%, passing the limit was not always enough;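 further: plate controls were DMSO wells with GST-MLLE for no effect and wells lacking GST-MLLE protein for full effect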
ZTA DNA inh: blocks Epstein-Barr virus ZTA, an EBNA-1 counter-screen. ZTA-DNA binding, fluorescence polarization. inhibition, % at 11 µM. 320,000 compounds, 0.15% hits. P03206; in the data active means inhibition above about 33%
Target sequence (P03206 whole entry, looked up): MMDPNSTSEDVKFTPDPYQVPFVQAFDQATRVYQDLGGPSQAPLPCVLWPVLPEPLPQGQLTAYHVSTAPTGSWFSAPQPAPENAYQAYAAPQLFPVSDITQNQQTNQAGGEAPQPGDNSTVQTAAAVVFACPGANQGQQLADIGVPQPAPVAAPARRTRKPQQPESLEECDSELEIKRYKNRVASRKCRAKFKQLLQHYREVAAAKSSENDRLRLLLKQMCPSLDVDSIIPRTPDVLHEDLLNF
Starred values were filed as active, the others as inactive; ! = not active in a repeat. Rows were chosen to be rich in hits. Some 2.1% of all compounds tested hit in one or more screens of this group. Unless noted, how the calls were made is not given here.

For CC(=O)Nc1nnc(CCN2CCCCC2)s1 the results were EBNA-1 inh -4, NS3 helicase inh 8, eIF4H inh -10, PABP polyA inh 4, MLLE-PAM2 inh 10 and ZTA DNA inh 14.
Screening COc1ccc(N2C3=C(CC4=C2CCCC4=O)C(=O)CCC3)cc1 returned EBNA-1 inh -1, NS3 helicase inh 28, eIF4H inh 105*, PABP polyA inh active, MLLE-PAM2 inh 79* and ZTA DNA inh -3.
`CC(=O)Nc1ccc(S(=O)(=O)NNC(=O)COc2ccc(C)cc2)cc1` gave EBNA-1 inh -8, NS3 helicase inh 1, eIF4H inh 5, PABP polyA inh -6, MLLE-PAM2 inh -4 and ZTA DNA inh -14.
For O=C(c1oc2ccccc2c1CSCc1ccccc1)N1CCN(c2ncccn2)CC1 the results were EBNA-1 inh -6, NS3 helicase inh -10, eIF4H inh 16, PABP polyA inh 1, MLLE-PAM2 inh 69* and ZTA DNA inh -11.
CC1CCN(C(=O)CSc2nncn2C)CC1 was read as EBNA-1 inh -12, NS3 helicase inh 4, eIF4H inh 0, PABP polyA inh 0, MLLE-PAM2 inh 2 and ZTA DNA inh -20.
Screening CN(C)S(=O)(=O)c1cccc(NC(=O)COC(=O)/C=C/c2ccc(Br)o2)c1 returned EBNA-1 inh 6, NS3 helicase inh 8, eIF4H inh inconclusive, PABP polyA inh 39*, MLLE-PAM2 inh -4 and ZTA DNA inh 30.
For Cc1cc(C)c(C)c(S(=O)(=O)NCc2ccc(C(=O)NCC3CCCO3)cc2)c1C (configuration not stated) the results were EBNA-1 inh -7, NS3 helicase inh -14, eIF4H inh -12, PABP polyA inh 3, MLLE-PAM2 inh -13 and ZTA DNA inh -2.
Screening Nc1ccc(/C=C/C(=O)c2ccco2)cc1 returned EBNA-1 inh -2, NS3 helicase inh -11, eIF4H inh 54*, PABP polyA inh 5.4*, MLLE-PAM2 inh -124 and ZTA DNA inh -20.
`O=C(NCc1ccco1)C(=O)NCC1OCCN1S(=O)(=O)c1ccccc1` (configuration not stated) gave EBNA-1 inh 1, NS3 helicase inh 0, eIF4H inh 56, PABP polyA inh -2, MLLE-PAM2 inh -6 and ZTA DNA inh -10.
Screening O=C1NC(=O)/C(=C/c2ccc(-c3cc(C(=O)O)ccc3Cl)o2)S1 returned EBNA-1 inh 6, NS3 helicase inh 18, eIF4H inh 92*, PABP polyA inh 83*, MLLE-PAM2 inh -3 and ZTA DNA inh 12.
Screening O=C(CCCCC(=O)OCC1COCO1)OCC1COCO1 (configuration not stated) returned MLLE-PAM2 inh -4.
For Nc1nc(-c2cccc(F)c2)cs1 the results were EBNA-1 inh -8, NS3 helicase inh -8, eIF4H inh -14, PABP polyA inh -8, MLLE-PAM2 inh 39* and ZTA DNA inh 1.
`C=CC[n+]1c(-c2ccc(OC)cc2)csc1NNC(=O)Nc1ccccc1` gave EBNA-1 inh -5, NS3 helicase inh 10, eIF4H inh 70*, PABP polyA inh 70*, MLLE-PAM2 inh -51 and ZTA DNA inh -4.
C=CCOc1ccccc1C1C2=C(CC(C)(C)CC2=O)Nc2c1c(=O)n(C)c(=O)n2C (configuration not stated) was read as EBNA-1 inh -6, NS3 helicase inh 2, eIF4H inh 2, PABP polyA inh 2, MLLE-PAM2 inh -7 and ZTA DNA inh -8.
O=C(Cn1c(-c2ccccc2Cl)nc2ccccc21)Nc1cccc(Cl)c1 was read as EBNA-1 inh 5, NS3 helicase inh 7, eIF4H inh 1, PABP polyA inh 7, MLLE-PAM2 inh -2 and ZTA DNA inh 3.
For C=C(C)C(=O)Nc1cccc(C2=NOC3(C2)C[C@@H](C(N)=O)N(C(=O)/C=C/CC)C3)c1 (some centres not stated) the results were EBNA-1 inh 6, eIF4H inh 84*, PABP polyA inh 56*, MLLE-PAM2 inh 2 and ZTA DNA inh -25.
`COc1cc([C@@H]2OC[C@@H]3[C@H]2CO[C@@H]3c2ccc3c(c2)OCO3)ccc1O` gave MLLE-PAM2 inh 9.
Screening Cc1cc(SC#N)cc(C)c1NC(=O)CCl returned EBNA-1 inh 0, NS3 helicase inh -4, eIF4H inh 8, PABP polyA inh 2, MLLE-PAM2 inh 28 and ZTA DNA inh -12.
Screening Cc1cc2cc(C(c3nnnn3Cc3ccco3)N3CCc4ccccc43)c(=O)[nH]c2cc1C (configuration not stated) returned EBNA-1 inh -2, NS3 helicase inh 27, eIF4H inh 26*, PABP polyA inh 77*, MLLE-PAM2 inh -4 and ZTA DNA inh -21.
`COc1ccc(N=C2NC(=O)/C(=C/c3ccco3)S2)cc1` gave EBNA-1 inh 6, NS3 helicase inh 25, eIF4H inh 66*, PABP polyA inh 26, MLLE-PAM2 inh -22 and ZTA DNA inh -6.
For Cc1cc(S(=O)(=O)NCc2ccccc2)ccc1OCC(=O)NCc1ccncc1 the results were EBNA-1 inh -17, NS3 helicase inh 3, eIF4H inh 5, PABP polyA inh 41, MLLE-PAM2 inh -7 and ZTA DNA inh -7.
Screening Cc1ccc(NC(=O)CCCN2C(=O)/C(=C/C=C/c3ccccc3)SC2=S)cc1 returned EBNA-1 inh 6, NS3 helicase inh 19, eIF4H inh -5, PABP polyA inh 8, MLLE-PAM2 inh -3 and ZTA DNA inh 6.
Cc1coc2c1C(=O)C(=O)c1c-2ccc2c(C)cccc12 was read as EBNA-1 inh 2, eIF4H inh 78*, PABP polyA inh 79*, MLLE-PAM2 inh -1 and ZTA DNA inh 10.
For Cc1ccc(Cn2c(=N)c(C(=O)NCc3ccco3)cc3c(=O)n4ccccc4nc32)cc1 the results were EBNA-1 inh -6, NS3 helicase inh 15, eIF4H inh 75*, PABP polyA inh 60*, MLLE-PAM2 inh -31 and ZTA DNA inh -17.
`CCOc1ccc(C(=O)N[C@H](C(=O)Nc2cccc(S(=O)(=O)N3CCCCC3)c2)C(C)C)cc1` gave EBNA-1 inh 42*, NS3 helicase inh 14, eIF4H inh -7, PABP polyA inh 2, MLLE-PAM2 inh -6 and ZTA DNA inh -13.
For Cc1ccc(N=Cc2ccc(O)cc2O)cc1F the results were EBNA-1 inh 0, NS3 helicase inh 6, eIF4H inh 54*, PABP polyA inh 67*, MLLE-PAM2 inh 0 and ZTA DNA inh 10.
For O=C(O)CC(Cn1[nH]nnc1=S)c1ccccc1 (configuration not stated) the results were EBNA-1 inh 3, NS3 helicase inh 0, eIF4H inh -5, PABP polyA inh 7, MLLE-PAM2 inh -77 and ZTA DNA inh -1.
`CCc1ccc(/C=N/NC(=O)c2cc(C3CC3)nc3ccccc23)s1` gave EBNA-1 inh 0, NS3 helicase inh -6, eIF4H inh -12, PABP polyA inh 4, MLLE-PAM2 inh -12 and ZTA DNA inh 8.
For COc1ccc(C(=O)NCc2ccc3c(c2)OCO3)cc1 the results were EBNA-1 inh 6, NS3 helicase inh 10, eIF4H inh -4, PABP polyA inh 0, MLLE-PAM2 inh -10 and ZTA DNA inh 8.
